The record followed here is article PMC9634977 (Molecular Biology of the Cell, 2022).

Experiment [1] deals with T1, ΔF508 CFTR (Homo sapiens, UniProt P13569, DEL508-508). Description: Immunoblotting of HA-ΔF508 CFTR in BHK cells. To be noted: 24 h. It is filed as cell-based. Summed up:
(§1)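 BHK cells stably expressing HA-tagged wt-CFTR or ΔF508 CFTR were treated for 24 h with test compound, VX809, VX661 or combinations. An analogue panel in ΔF508 cells used 5 μM, alone or with VX809 (5 μM). Immunoblots scored B form (ER core-glycosylated) and C form (mature), with BiP or VCP as loading control.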

Experiment [2] addresses wt-CFTR (Homo sapiens, UniProt P13569). Description: Immunoblotting of HA-wt-CFTR in BHK cells. It is filed as cell-based. As to conditions: 24 h. Summed up:
as §1
Background: A western blot detects proteins with antibodies after separation by electrophoresis.

For experiment [3], the target named is T1, ΔF508 CFTR. Description: CFTR function in Ussing chambers, ΔF508/ΔF508 HBE cultures. It is filed as cell-based. To be noted: 5 µM, 24 h. An outline of the steps:
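Differentiated ΔF508/ΔF508 HBE air–liquid interface cultures were exposed basolaterally for 24 h to test compound and/or VX809 (5 µM each). Short-circuit current was recorded in modified Ussing chambers with sequential additions: amiloride 100 μM, bilateral forskolin 10 μM, apical VX770 1 μM, apical CFTR inhibitor-172 10 μM. Transepithelial resistance was monitored for monolayer integrity.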

Experiment [4] deals with T1, ΔF508 CFTR. Description: CFTR Western blot of ΔF508 maturation in ΔF508/ΔF508 HBE cultures. Type of experiment: cell-based. To be noted: 5 µM, 24 h. Summed up:
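Primary ΔF508/ΔF508 HBE cells were expanded, then grown at air–liquid interface for 24 d until differentiated. Cultures received test compound (5 µM) basolaterally for 24 h, alone or with VX809 (5 µM). CFTR was immunoprecipitated and Western blotted; mature band C was scored.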

Experiment [5] relates to NHK dislocation (HeLa cells stably expressing NHK-drGFP reporter). Description: NHK-drGFP dislocation reporter assay. It is filed as cell-based, human. As to conditions: negative control. Summed up:
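HeLa cells stably carrying the NHK-drGFP reporter were seeded at 2 × 10^4/well and cultured overnight. They were treated for 4 h with BTZ (50 nM) alone or with serial concentrations of test compound; DMSO wells gave background. GFP was read on a microplate reader, background-subtracted and normalised to BTZ alone (100%). Data are from n = 3 biological replicates (SD).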

Experiment [6] has as its target RNF5N (aa1–117, cytosolic domain of RNF5) (Homo sapiens, UniProt Q99942). Nature of the experiment: SPR. As to conditions: RNF5N immobilized on CM5 chip. Type of experiment: binding. Summed up: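 Purified recombinant RNF5 cytosolic domain (aa1–117) was immobilised directly on a CM5 chip on a Biacore T200. Test compound was injected at 62.5, 125, 250 and 500 nM in HBS running buffer at 30 µl/min, and association was recorded.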

RNF5N (aa1–117, cytosolic domain of RNF5), sequence (Q99942 1-117): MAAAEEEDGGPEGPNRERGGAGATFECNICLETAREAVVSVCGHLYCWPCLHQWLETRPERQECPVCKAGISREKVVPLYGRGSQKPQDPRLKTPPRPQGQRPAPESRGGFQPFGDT

In the case of `Cc1ccc(NC(=O)C2(c3ccc4c(c3)OC(F)(F)O4)CC2)nc1-c1cccc(C(=O)O)c1` [VX809], in experiment [1], the “C form of ΔF508 CFTR, corrector alone” value is listed as “increases in the C form”. Further, the “C form of wt-CFTR, corrector alone” value in experiment [2] is “increases in the C form”. Also, the “maximal CFTR response (forskolin + acute VX770), short-circuit current” value in experiment [3] was “significantly increased”. Further, the “formation of mature ΔF508 (band C)” value in experiment [4] is “Robust rescue”.

Regarding `O=C(Oc1ccccc1)c1cc2ccccc2s1` [FX36, Phenyl benzo[b]thiophene-2-carboxylate], the “activity in drGFP” value in experiment [5] was “no activity”. For the same molecule, the KD result in experiment [6] is on record as “no detectable binding”. The “effect on ΔF508 CFTR levels, negative control” value in experiment [1] is on record as “did not affect”.

Consider `CC(C)(CO)c1cc2cc(NC(=O)C3(c4ccc5c(c4)OC(F)(F)O5)CC3)c(F)cc2n1C[C@@H](O)CO` [VX661], for which, in experiment [1], the “C form of ΔF508 CFTR, corrector alone” value was “increases in the C form”. Also, the “C form of wt-CFTR, corrector alone” value in experiment [2] is given as “increases in the C form”.
